A word on the Ki: it is a dissociation constant, usually derived from enzyme kinetics or from competition with a known ligand. Read a low Ki as a stronger hold on the target.

This is an account of results in ChEMBL document CHEMBL3611998, “Syntheses and studies of new forms of N-sulfonyloxy β-lactams as potential antibacterial agents and β-lactamase inhibitors” (Bioorg Med Chem, 2015).

Calls of active or inactive are those of the source. No cut-off for these calls is given here.

One test relates to Mycolicibacterium vaccae. As to the kind of experiment: Antimicrobial activity against Mycobacterium vaccae IMET 10670 at 2 mM incubated for 48 hrs by agar diffusion assay. It is filed as functional. The conditions noted are these: IMET 10670, 48 h, read-out: DIZ. The essentials: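 Seeded-agar well diffusion: 2 mM test solution (from 20 mM DMSO stock, diluted 10-fold in MeOH), 50 μL per 9.0 mm well. Inoculum was 0.1 mL of a 0.5 McFarland saline suspension ([…]) in 34 mL Mueller-Hinton No. 2 agar. Incubation was at 37 °C for 48 h, with plates photographed after 3 days. Zone diameters were measured by caliper.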
In general terms: In agar diffusion tests the substance spreads into inoculated agar from a disc or well.

The subject of test [1] is Acinetobacter baumannii. As to the kind of experiment: Antimicrobial activity against Acinetobacter baumannii ATCC 17961 at 2 mM incubated for 20 hrs by agar diffusion assay. It is filed as functional. The conditions noted are these: ATCC 17961, 20 h, read-out: DIZ. Summed up:
(§1)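 The test solution was made as 20 mM in DMSO and diluted 10-fold in MeOH to 2 mM. Overnight LB cultures were adjusted to a 0.5 McFarland standard ([…] in 0.9% saline), and 0.1 mL was seeded into 34 mL Mueller-Hinton No. 2 agar at 47–50 °C. 50 μL was placed in 9.0 mm wells. Plates were incubated at 37 °C for 20 h, and inhibition zone diameters were measured by caliper.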

A further test deals with Burkholderia dolosa. The test can be described thus: Antimicrobial activity against Burkholderia dolosa at 2 mM incubated for 20 hrs by agar diffusion assay. The test is classed as functional. Conditions: read-out: DIZ. The essentials: as §1
For test [2], the system named is Pseudomonas aeruginosa. The test can be described thus: Antimicrobial activity against wild type Pseudomonas aeruginosa K799 at 2 mM incubated for 20 hrs by agar diffusion assay. The conditions noted are these: K799, 20 h, read-out: DIZ. It is filed as functional. Summed up: as §1
The test system of test [3] is Pseudomonas aeruginosa. As to the kind of experiment: Antimicrobial activity against Pseudomonas aeruginosa K799/61 at 2 mM incubated for 20 hrs by agar diffusion assay. It is filed as functional. The conditions noted are these: K799/61, 20 h, read-out: DIZ. Summed up: as §1
In test [4] the test system is Escherichia coli. As to the kind of experiment: Antimicrobial activity against Escherichia coli DC0 at 2 mM incubated for 20 hrs by agar diffusion assay. The test is classed as functional. The conditions noted are these: DC0, 20 h, read-out: DIZ. The essentials: as §1
For test [5], the system named is Escherichia coli. The test can be described thus: Antimicrobial activity against Escherichia coli DC2 assessed as very very unclear inhibition zone at 2 mM incubated for 20 hrs by agar diffusion assay. It is filed as functional. Conditions: DC2, 20 h, read-out: DIZ. Summed up: as §1
Test [6] can be described thus: Inhibition of beta-lactamase KPC-2 (unknown origin) using nitrocefin substrate incubated for 10 mins. The essentials:
(§2)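 Enzyme was preincubated with inhibitor at rt for 10 min in 50 mM sodium phosphate pH 7 with 0.1 mg/mL BSA. Inhibitor was tested at final concentrations of 160 μM to 3 nM (1:3 series, 8 points). Nitrocefin was then added at 50 μM, and hydrolysis was followed as OD 495 nm over time.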

A short description of test [7]: Inhibition of beta-lactamase CTX-M-14 (unknown origin) using nitrocefin substrate incubated for 10 mins. The essentials:
as §2

Test [8] is described as follows: Inhibition of beta-lactamase OXA-48 (unknown origin) using nitrocefin substrate incubated for 10 mins. The essentials:
as §2

The nature of test [9]: Inhibition of beta-lactamase AmpC (unknown origin) using nitrocefin substrate incubated for 10 mins. Summed up:
as §2

Test [10] in a line: Inhibition of beta-lactamase SHV-12 (unknown origin) using nitrocefin substrate incubated for 10 mins. The essentials: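 SHV-12 was added as 50 μL of a 0.111 mg/mL solution and preincubated for 10 min at rt with inhibitor (final 160 μM to 3 nM, 1:3 dilutions). Buffer was 50 mM sodium phosphate pH 7 with 0.1 mg/mL BSA. Reaction was started with 10 μM nitrocefin and followed as OD 495 nm over time.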

A short description of test [11]: Inhibition of beta-lactamase PAM-2035 (unknown origin) using nitrocefin substrate incubated for 10 mins.
Test [12] can be described thus: Inhibition of beta-lactamase NDM1 (unknown origin) using imipenem substrate incubated for 10 mins. Summed up:
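NDM-1 was added as 50 μL of a 0.110 mg/mL solution and preincubated with inhibitor (final 160 μM to 3 nM, 8-point 1:3 series) for 10 min at rt. Buffer was 50 mM sodium phosphate pH 7 with 0.1 mg/mL BSA. 10 μM imipenem was then added, and its disappearance was monitored over time.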

The nature of test [13]: Inhibition of beta-lactamase VIM-1 (unknown origin) using nitrocefin substrate incubated for 10 mins.
The subject of test [14] is Bacillus spizizenii. The test can be described thus: Antimicrobial activity against Bacillus subtilis ATCC 6633 at 2 mM incubated for 20 hrs by agar diffusion assay. It is filed as functional. Conditions: ATCC 6633, 20 h, read-out: DIZ. Summed up:
as §1

The subject of test [15] is Bacillus spizizenii. The test can be described thus: Antimicrobial activity against Bacillus subtilis ATCC 6633 assessed as unclear inhibition zone at 2 mM incubated for 20 hrs by agar diffusion assay. The conditions noted are these: ATCC 6633, 20 h, read-out: DIZ. It is filed as functional. Summed up:
as §1

The test system of a further test is Staphylococcus aureus. The test can be described thus: Antimicrobial activity against Staphylococcus aureus SG511 at 2 mM incubated for 20 hrs by agar diffusion assay. It is filed as functional. The essentials: as §1
For test [16], the system named is Micrococcus luteus. As to the kind of experiment: Antimicrobial activity against Micrococcus luteus ATCC 10240 at 2 mM incubated for 20 hrs by agar diffusion assay. The test is classed as functional. The conditions noted are these: ATCC 10240, 20 h, read-out: DIZ. Summed up:
as §1

Test [17] concerns Acinetobacter baumannii. As to the kind of experiment: Antimicrobial activity against Acinetobacter baumannii ATCC 17961 assessed as unclear inhibition zone at 2 mM incubated for 20 hrs by agar diffusion assay. It is filed as functional. The conditions noted are these: ATCC 17961, 20 h, read-out: DIZ. The essentials:
as §1

The test system of test [18] is Escherichia coli. The test can be described thus: Antimicrobial activity against Escherichia coli DC2 at 2 mM incubated for 20 hrs by agar diffusion assay. The test is classed as functional. Conditions: DC2, 20 h, read-out: DIZ. The essentials: as §1
Test [19] concerns Micrococcus luteus. The test can be described thus: Antimicrobial activity against Micrococcus luteus ATCC 10240 assessed as unclear inhibition zone at 2 mM incubated for 20 hrs by agar diffusion assay. It is filed as functional. Conditions: ATCC 10240, 20 h, read-out: DIZ. The essentials: as §1

As to `O=C1CC(CBr)N1OS(=O)(=O)c1ccc2ccccc2c1` (centres undefined), the zone of inhibition at 2000 µM came out at 17 mm in the test with Mycolicibacterium vaccae; 0 mm in the test with Acinetobacter baumannii [1]; 0 mm with Burkholderia dolosa; 0 mm in the test with Pseudomonas aeruginosa [2]; 0 mm in the test with Pseudomonas aeruginosa [3]; 0 mm with Escherichia coli [4]. Besides, the zone of inhibition at 2000 µM in the test with Escherichia coli [5] was 15 mm; in the test on Bacillus spizizenii [14], 13 mm; with Bacillus spizizenii [15] it was 17 mm; with Staphylococcus aureus (SG511, 20 h, read-out: DIZ), 13 mm; in the test on Micrococcus luteus [16], 12 mm. Further, the inhibition constant Ki was more than 160 µM in [6]; more than 160 µM in [7]; more than 160 µM in test [8]; more than 160 µM in test [9]; 190 nM in [10]; more than 160 µM in [11]. In addition, the inhibition constant Ki in test [12] and in [13] was more than 160 µM in each case.

As to `Cc1ccc(S(=O)(=O)ON2C(=O)CC2Cn2cc(CNC(=O)c3cc(C(F)(F)F)ccc3Cl)nn2)cc1` (centres undefined), the zone of inhibition at 2000 µM in the test with Mycolicibacterium vaccae was determined as 0 mm; with Acinetobacter baumannii [17], 13 mm; in the test with Burkholderia dolosa it was 0 mm; in the test on Pseudomonas aeruginosa [2], 0 mm; in the test on Pseudomonas aeruginosa [3] it was 0 mm; in the test on Escherichia coli [4], 0 mm. Moreover, the zone of inhibition at 2000 µM in the test with Escherichia coli [18] is 0 mm; in the test with Bacillus spizizenii [15] it was 13 mm; with Micrococcus luteus [19], 13 mm. In addition, the “diameter of the inhibition zone (DIZ)” value in the test on Staphylococcus aureus was “Active”.
